A selection: hits, their analogues and other compounds. The true share with any hit is near 1.2%.
HCV core dimer: inhibitors of HCV core protein dimerization, primary screen, biochemical, TR-FRET, high-throughput; TR-FRET GST/Flag-core106 dimerization, 1536-well; inhibition, % at 5 µM; 300,000 compounds, 0.33% hits;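 active means inhibition above the mean of all tested compounds plus 3 SD, set per screening campaign, cut at about 45% in these data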
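Material: Tagged HCV core106 pair (GST and Flag) | Amount: GST-core106 13.5 nM, Flag-core106 17 nM | Medium: KF-containing HEPES buffer, pH 7.45, DTT, CHAPS, BSA | Reagent: Eu donor and XL665 acceptor anti-tag antibodies | Schedule: 4 h at 22.5 °C | Technique: Time-resolved FRET, ex 340 nm, em 617 and 671 nm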
ARFGAP1 inh: inhibitors of rat ARFGAP1 GAP activity, primary screen, biochemical, fluorescence polarization, GDP tracer; ADP-ribosylation factor GTPase-activating protein 1 (Rattus norvegicus), Q62848; Arfgap1-stimulated ARF1 GTP hydrolysis, GDP FP detection; inhibition, % at 16.5 µM; 360,000 compounds, 0.26% hits; AID 651572, 2012;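 active means inhibition above a per-plate limit, mean inhibition of low control wells plus 3 SD, cut at about 25% in these data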
Target sequence (Q62848 1-136 limits assumed): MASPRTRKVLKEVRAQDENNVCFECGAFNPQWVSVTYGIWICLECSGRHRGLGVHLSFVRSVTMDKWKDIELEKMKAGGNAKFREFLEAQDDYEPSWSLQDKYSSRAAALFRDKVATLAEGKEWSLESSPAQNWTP
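System: truncated rat Arfgap1 GAP domain / Benchmarks: high control wells lacking Arfgap1, low control full reaction with DMSO / Times: compound-enzyme preincubation 20 min, reaction 120 min, detection 60 min, 25 °C / Repeats: one replicate per compound / Also added: human ARF1(Δ1-17)-GTP substrate / Measured by: Tracer-displacement fluorescence polarization with EDTA stop, 620/688 nm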
ASAP1 inh: inhibitors of human ASAP1 ArfGAP activity, primary screen, biochemical, fluorescence polarization. Arf-GAP with SH3 domain, ANK repeat and PH domain-containing protein 1 (Homo sapiens), …. ASAP1-stimulated ARF1 GTP hydrolysis, GDP FP detection. inhibition, % at 16.5 µM. 360,000 compounds, 0.19% hits; in the data active means inhibition above about 25%
Target sequence (Q9ULH1 325-724 limits assumed): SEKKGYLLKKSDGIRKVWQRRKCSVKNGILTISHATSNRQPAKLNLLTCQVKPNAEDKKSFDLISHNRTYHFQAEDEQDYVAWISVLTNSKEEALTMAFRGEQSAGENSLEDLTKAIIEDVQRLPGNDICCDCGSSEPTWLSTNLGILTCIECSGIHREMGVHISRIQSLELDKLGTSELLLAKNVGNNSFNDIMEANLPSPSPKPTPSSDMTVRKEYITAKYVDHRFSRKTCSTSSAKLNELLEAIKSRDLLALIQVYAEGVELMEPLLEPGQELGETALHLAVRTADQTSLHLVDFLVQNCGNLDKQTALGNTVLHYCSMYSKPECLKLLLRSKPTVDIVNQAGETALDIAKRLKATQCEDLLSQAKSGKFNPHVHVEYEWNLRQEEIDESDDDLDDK
NPR2 activator: human GC-B receptor activators, primary screen, HEK293 GC-B cells, cGMP TR-FRET, EC30 CNP. 370,000 compounds, 0.11% hits. 0% at EC30 CNP, 100% saturating CNP. Atrial natriuretic peptide receptor 2 (Homo sapiens), P20594. AID 1920062, 2024. activation, % at 10 µM;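 active means activation at 10 µM reaching about 35% in either raw or pattern-adjusted values, limit read from the data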
Fh CTSL1 inh: Fasciola hepatica cathepsin L1 inhibitors, primary screen, counter-screen for PFM18AAP inhibitor project, biochemical, QFRET, fluorogenic peptide substrate. AID 1906, 2009. recombinant F. hepatica cathepsin L1, Z-Leu-Arg-MCA fluorescence. 300,000 compounds, 0.49% hits. inhibition, % at 5.96 µM;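 active means inhibition above the mean of all tested compounds plus 3 SD, set per screening campaign, cut at about 17% in these data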
GC-A act: GC-A stimulated cGMP production enhancers – HEK293 GC-A cells, cGMP TR-FRET, EC30 ANP, primary screen; 370,000 compounds, 0.14% hits; activation, % at 10 µM; 0% at EC30 ANP, 100% saturating ANP; Atrial natriuretic peptide receptor 1 (Homo sapiens), P16066; in the data active means activation above about 40%
Large screens that a line does not name were inactive; ! = not active in a repeat.

Cc1ccc2nc(N3CCN(S(=O)(=O)c4ccc(C)c(Cl)c4)CC3)c(C#N)cc2c1	HCV core dimer 62
O=C(NNC(=O)c1cccc(-n2cccc2)c1)c1ccc(F)cc1	HCV core dimer 52.0
COC(=O)c1c(NC(=O)CCS(=O)(=O)c2ccccc2)sc2c1CCN(C)C2	none
COCCN(C(=O)COC(=O)C1=COCCO1)c1c(N)n(Cc2ccccc2)c(=O)[nH]c1=O	none
Cn1c(SCC(=O)OCC(=O)c2ccccc2)nnc1-c1cccs1	none
Cc1ccc(C(=O)Nc2ccccc2C(=O)N2CC3(C)CC2CC(C)(C)C3)cc1 (stereo not given)	none
CS(=O)(=O)c1cccc(C(=O)OCC(=O)c2ccc3c(c2)OCCO3)c1	none (no result: HCV core dimer, Fh CTSL1 inh)
O=C(Nc1nccs1)c1cc(-c2ccco2)nc2ccccc12	HCV core dimer 84
O=c1c2c(-c3ccco3)csc2nc(SCc2cn3cccnc3n2)n1-c1ccccc1	HCV core dimer 66
COc1ccc(NC(=O)c2nnn(CC(=O)Nc3ccc4c(c3)OCO4)c2N)cc1OC	none
Cc1ccc(OCC(=O)c2ccc(Cl)s2)c([N+](=O)[O-])n1	HCV core dimer 56.9
CC1(C)CC(=O)c2sc(NS(C)(=O)=O)nc2C1	none
COc1cccc(/C=N/Nc2ncnc3c2[nH]c2ccc(C)cc23)c1OC	HCV core dimer 49
Cc1nnc(SCC(=O)N2CCN(S(=O)(=O)c3ccc(Cl)cc3)CC2)[nH]c1=O	none
COc1ccc(C(=O)Nc2nc(-c3ccc([N+](=O)[O-])cc3)c(-c3ccc(OC)cc3)s2)cc1	none
COc1ccc(C(C)=O)cc1COC(=O)CCC(=O)c1cccs1	none (no result: HCV core dimer, Fh CTSL1 inh)
Cc1cc(C)n(-c2nc(N(c3ccccc3)c3ccccc3)nc(-n3nc(C)cc3C)n2)n1	none (no result: ARFGAP1 inh, ASAP1 inh, NPR2 activator, GC-A act)
C=CCN(C#N)c1nc(OC)nc(N2CCCC2)n1	none
CC1CCCCC1NC(=O)COC(=O)c1c2c(nc3ccccc13)/C(=C/c1ccco1)CC2 (stereo not given)	HCV core dimer 97
CC(Sc1ccc2ccccc2n1)C(=O)O (stereo not given)	GC-A act 48! (no result: HCV core dimer, Fh CTSL1 inh)
C=CCSc1nc2c(c(=O)[nH]c(=O)n2C)n1Cc1ccc(C)cc1	NPR2 activator 38
CCc1nnc(NC(=O)c2ccc(S(=O)(=O)N3CCc4ccccc4C3)cc2)s1	none
C=CCOc1ccc(C(=O)N(Cc2ccc(N(C)C)cc2)C2CCS(=O)(=O)C2)cc1 (stereo not given)	none
Cc1occc1C(=O)NNC(=S)NCc1ccccc1	Fh CTSL1 inh 17.1
CC(C)(C)OC(=O)[C@H](Cc1ccccc1)NC(=O)c1ncn2c1c(=O)[nH]c1ccc(Br)cc12	NPR2 activator 39.1 (no result: HCV core dimer, Fh CTSL1 inh)
O=C1c2ccccc2C(=O)N1CCC(c1ccc(F)cc1)c1ccco1 (stereo not given)	Fh CTSL1 inh 18.0
Cc1ccc(-n2c(SCC(=O)N/N=C/c3c(C)nn(-c4ccccc4)c3C)nc3ccccc3c2=O)cc1	none
O=C(Cn1c(=O)n(Cc2ccco2)c(=O)c2c3c(sc21)CCCCC3)c1ccccc1	HCV core dimer 72.4 (no result: ARFGAP1 inh, ASAP1 inh)
Cc1ccc(N2CC(=O)Nc3c(sc4nc(C)cc(C)c34)C2=O)cc1	Fh CTSL1 inh 29
CC1(C)CC(=O)N(CC(=O)N2CCN(c3ncccn3)CC2)c2ccccc2S1(=O)=O	none
O=C1CC(NCCC2=CCCCC2)C(=O)N1c1cccc(Cl)c1Cl (stereo not given)	Fh CTSL1 inh 17.7 (no result: ARFGAP1 inh, ASAP1 inh, NPR2 activator, GC-A act)
CC(C)CC(NC(=O)C1CCC(C)CC1)C(=O)NCc1ccco1 (stereo not given)	Fh CTSL1 inh 22.7
NC(=O)CN1C(=O)C(O)(CC(=O)/C=C\C=C\c2ccccc2)c2ccccc21 (stereo not given)	none
Cc1ccc(S(=O)(=O)/C(=C/Cl)NC(=O)c2ccccc2)cc1	Fh CTSL1 inh 97
O=C(NC1CCC1)c1ccc(C#Cc2cccc(F)c2)nc1	none (no result: HCV core dimer, ARFGAP1 inh, ASAP1 inh, Fh CTSL1 inh)
O=C1S/C(=C/c2ccc(N3CCOCC3)o2)C(=O)N1Cc1ccc(F)cc1	none
O=C1NC(c2cccs2)Nc2sc3c(c21)CCCC3 (stereo not given)	none
COCCCNC(=O)CCn1nc(-c2ccc(Cl)cc2)ccc1=O	none
Cc1ccc(S(=O)(=O)N(CC(=O)Nc2ccccc2C(=O)O)c2ccccc2)cc1	none
O=c1c(Cl)cc(Cl)nn1-c1ccccc1	GC-A act 47
COc1ccccc1-c1cc2nc(C)c(CCC(=O)NCc3ccc(F)cc3)c(C)n2n1	none
COC(=O)c1ccc(C(=O)OC)c(NC(=O)CN(c2ccccc2)S(=O)(=O)N(C)C)c1	Fh CTSL1 inh 37
CCCOc1ccc(F)cc1-c1cc(C(=O)Nc2ccc(OC)cc2C)[nH]n1	NPR2 activator 62.2, GC-A act 58.0 (no result: HCV core dimer, Fh CTSL1 inh)
COc1ccccc1-c1cc(C(F)(F)F)nc(S(=O)(=O)CCCC(=O)NC(C)C)n1	GC-A act 73.3
CCOc1ccc(C2C(C#N)=C(N)SC(N)=C2C#N)cc1OCC	HCV core dimer 58
CCCCN(C)C(=O)c1cccc(OC2CCN(CC(C)(C)C)CC2)c1	none
NC(=S)N/N=C/c1ccc(-c2ccc([N+](=O)[O-])cc2)o1	HCV core dimer 49.9, Fh CTSL1 inh 22.1
O=C(CSc1nnc(NC(=O)c2ccccc2Cl)s1)Nc1ccc2c(c1)oc1ccccc12	HCV core dimer 49.2
Cc1ccc2cccc(S(=O)(=O)Nc3ccc4c(c3)OCO4)c2n1	none
Nc1nc2c(nc(Br)n2[C@@H]2O[C@@H]3COP(=O)(O)O[C@H]3[C@H]2O)c(=O)[nH]1	NPR2 activator 114, GC-A act 116
Cc1cc(NC(=O)c2ccc(N3CCCC3)c([N+](=O)[O-])c2)no1	HCV core dimer 49
COc1ccccc1N1CCN(C(=O)c2cc3ccccc3[nH]2)CC1	Fh CTSL1 inh 18.1
O=[N+]([O-])C(=C1Nc2ccccc2N1)C(Cl)=C(Cl)Cl	Fh CTSL1 inh 20
O=[N+]([O-])c1cccc(-c2ccc(C(=S)N3CCOCC3)o2)c1	none
